Experimental data reported in ChEMBL document CHEMBL1122445, “Novel fluorinated antifolates. Enzyme inhibition and cytotoxicity studies on 2'- and 3'-fluoroaminopterin” (J Med Chem, 1983).
pEC50, pIC50, pKi: −log10 of the molar value.

target: Dihydrofolate reductase (Lactobacillus casei, UniProt P00381); test: Inhibition of dihydrofolate reductase in Lactobacillus casei; parameters: species or system Lacticaseibacillus casei; settings: read-out: I50
Procedure, shortened: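 L. casei DHFR purified to homogeneity from an MTX-resistant overproducer strain, with enzyme level (4–5 × 10^-9 M) set by MTX titration. […] Rates were taken from the linear 0.5–2 min region. I50 is the concentration halving the rate; Ki is from the Cha equation, correcting for inhibitor depletion.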

Chain of Dihydrofolate reductase (Lactobacillus casei, UniProt P00381) (P00381 whole entry): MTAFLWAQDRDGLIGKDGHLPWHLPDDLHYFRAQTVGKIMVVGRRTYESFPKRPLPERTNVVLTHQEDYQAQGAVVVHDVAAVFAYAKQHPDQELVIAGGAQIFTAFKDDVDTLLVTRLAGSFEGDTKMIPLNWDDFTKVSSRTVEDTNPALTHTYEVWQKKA

Compound	pIC50
Nc1nc(N)c2nc(CNc3ccc(C(=O)NC(CCC(=O)O)C(=O)O)c(F)c3)cnc2n1 (configuration not stated)	8.33
Nc1nc(N)c2nc(CNc3ccc(C(=O)NC(CCC(=O)O)C(=O)O)cc3F)cnc2n1 (configuration not stated)	8.46
Nc1nc(N)c2nc(CNc3ccc(C(=O)N[C@@H](CCC(=O)O)C(=O)O)cc3)cnc2n1 [AMINOPTERIN]	8.30

target: T1, Dihydrofolate reductase (Escherichia coli, UniProt P0ABQ4); test: Inhibition of dihydrofolate reductase in Escherichia coli; settings: read-out: I50
T1 sequence (P0ABQ4 whole entry): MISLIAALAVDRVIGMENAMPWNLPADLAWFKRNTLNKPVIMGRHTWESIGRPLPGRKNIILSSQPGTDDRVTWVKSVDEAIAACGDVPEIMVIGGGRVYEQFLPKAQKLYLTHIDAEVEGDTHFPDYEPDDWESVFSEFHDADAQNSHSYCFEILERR
Procedure, shortened: (§1)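 E. coli MB 1428 MTX-resistant overproducer DHFR purified to homogeneity by MTX affinity chromatography; spectrophotometric assay at pH 7.2 with 40 μM NADPH and 44 μM dihydrofolate (Km 0.44 μM); enzyme 4 to 5×10^-9 M, titrated with MTX. Rates taken over linear 0.5–2 min (<10% substrate used). I50 = half of control rate; Ki from I50 via Cha equation corrected for enzyme-bound inhibitor.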

Compound	pIC50
Nc1nc(N)c2nc(CNc3ccc(C(=O)NC(CCC(=O)O)C(=O)O)c(F)c3)cnc2n1 (configuration not stated)	8.00
Nc1nc(N)c2nc(CNc3ccc(C(=O)NC(CCC(=O)O)C(=O)O)cc3F)cnc2n1 (configuration not stated)	8.30
Nc1nc(N)c2nc(CNc3ccc(C(=O)N[C@@H](CCC(=O)O)C(=O)O)cc3)cnc2n1 [AMINOPTERIN]	7.96

target: T2, Dihydrofolate reductase (Homo sapiens, UniProt P00374); test: Inhibition of dihydrofolate reductase in HeLa cells; format: cell-based; settings: read-out: I50
T2 sequence (P00374 whole entry): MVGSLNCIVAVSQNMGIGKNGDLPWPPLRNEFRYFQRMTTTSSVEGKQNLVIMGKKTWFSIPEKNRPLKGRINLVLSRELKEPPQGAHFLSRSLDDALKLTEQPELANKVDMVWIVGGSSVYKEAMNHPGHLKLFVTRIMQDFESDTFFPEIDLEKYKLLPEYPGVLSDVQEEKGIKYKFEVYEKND

Compound	pIC50
Nc1nc(N)c2nc(CNc3ccc(C(=O)NC(CCC(=O)O)C(=O)O)c(F)c3)cnc2n1 (configuration not stated)	7.57
Nc1nc(N)c2nc(CNc3ccc(C(=O)NC(CCC(=O)O)C(=O)O)cc3F)cnc2n1 (configuration not stated)	7.72

system: Escherichia coli; test: Inhibition constant (Ki) was determined in Escherichia coli; format: functional; settings: not given; procedure, shortened: as §1

Compound	pKi
Nc1nc(N)c2nc(CNc3ccc(C(=O)NC(CCC(=O)O)C(=O)O)c(F)c3)cnc2n1 (configuration not stated)	10.10
Nc1nc(N)c2nc(CNc3ccc(C(=O)NC(CCC(=O)O)C(=O)O)cc3F)cnc2n1 (configuration not stated)	10.52
Nc1nc(N)c2nc(CNc3ccc(C(=O)N[C@@H](CCC(=O)O)C(=O)O)cc3)cnc2n1 [AMINOPTERIN]	10.05

system: HuTu80; test: Inhibition of growth (cytotoxicity) of HuTu 80 cell line in vitro; format: functional, cell-based; settings: Homo sapiens
Procedure, shortened: (§2)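 About 1 × 10^5 L1210 or HuTu 80 cells in 1 mL of their original medium with inhibitor, 37 °C for 72 h; counted by Coulter counter (10- to 20-fold growth in controls). EC50 = concentration reducing growth 50% versus inhibitor-free controls.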

Compound	pEC50
CN(Cc1cnc2nc(N)nc(N)c2n1)c1ccc(C(=O)N[C@@H](CCC(=O)O)C(=O)O)cc1 [METHOTREXATE]	8.35
Nc1nc(N)c2nc(CNc3ccc(C(=O)NC(CCC(=O)O)C(=O)O)c(F)c3)cnc2n1 (configuration not stated)	8.32
Nc1nc(N)c2nc(CNc3ccc(C(=O)NC(CCC(=O)O)C(=O)O)cc3F)cnc2n1 (configuration not stated)	8.64
Nc1nc(N)c2nc(CNc3ccc(C(=O)N[C@@H](CCC(=O)O)C(=O)O)cc3)cnc2n1 [AMINOPTERIN]	8.33

target: Lacticaseibacillus casei; test: Inhibition constant (Ki) was determined in Lactobacillus casei; format: functional; settings: not given

Compound	pKi
Nc1nc(N)c2nc(CNc3ccc(C(=O)NC(CCC(=O)O)C(=O)O)c(F)c3)cnc2n1 (configuration not stated)	10.02
Nc1nc(N)c2nc(CNc3ccc(C(=O)NC(CCC(=O)O)C(=O)O)cc3F)cnc2n1 (configuration not stated)	10.22
Nc1nc(N)c2nc(CNc3ccc(C(=O)N[C@@H](CCC(=O)O)C(=O)O)cc3)cnc2n1 [AMINOPTERIN]	9.96

system: L1210; test: Inhibition of growth (cytotoxicity) of L1210 cell line in vitro; format: functional, cell-based; settings: Mus musculus; procedure, shortened: as §2

Compound	pEC50
CN(Cc1cnc2nc(N)nc(N)c2n1)c1ccc(C(=O)N[C@@H](CCC(=O)O)C(=O)O)cc1 [METHOTREXATE]	8.49
Nc1nc(N)c2nc(CNc3ccc(C(=O)NC(CCC(=O)O)C(=O)O)c(F)c3)cnc2n1 (configuration not stated)	8.64
Nc1nc(N)c2nc(CNc3ccc(C(=O)NC(CCC(=O)O)C(=O)O)cc3F)cnc2n1 (configuration not stated)	9.00
Nc1nc(N)c2nc(CNc3ccc(C(=O)N[C@@H](CCC(=O)O)C(=O)O)cc3)cnc2n1 [AMINOPTERIN]	8.74
